Assays:
Rattus norvegicus [1] = assay: Maximum fall in systolic blood pressure, intervals from 1 to 6 hours at a dose of 100 mg/kg administered per orally; format: functional, Artery; settings: route oral
Summary of the method: (§1)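 DOCA/NaCl-treated hypertensive rats, kept at least 2 months after surgery (body weight 300–450 g), selected at systolic pressure of 160 mmHg or more. Compound given orally by dosing needle into the esophagus as a solution or suspension in 1% w/v methylcellulose. Systolic pressure measured by tail-cuff in restrained rats at 33.5 °C, before dosing and at intervals from 1 to 6 h; each reading was the mean of at least six recordings.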

Rattus norvegicus [2] = assay: Maximum fall in systolic blood pressure at interval from 1 to 6 hours at a dose of 3 mg/kg when administered perorally in rats; format: functional, Artery; settings: route oral; summary of the method: as §1
Rattus norvegicus [3] = assay: Maximum fall in systolic blood pressure at interval from 1 to 6 hours at a dose of 1 mg/kg when administered perorally in rats; format: functional, Artery; settings: route oral; summary of the method: as §1
Rattus norvegicus [4] = assay: Maximum fall in systolic blood pressure, intervals from 1 to 6 hours at a dose of 10 mg/kg administered per orally; format: functional, Artery; settings: route oral; summary of the method: as §1
Rattus norvegicus [5] = assay: Maximum fall in systolic blood pressure at interval from 1 to 6 hours at a dose of 30 mg/kg when administered perorally in rats; format: functional, Artery; settings: route oral; summary of the method: as §1
Rattus norvegicus [6] = species on record: Rattus norvegicus; assay: Compound was tested at 9.7e-6M for inhibition of spontaneous activity in rat isolated portal vein
Rattus norvegicus [7] = assay: Maximum fall in systolic blood pressure at interval from 1 to 6 hours at a dose of 0.3 mg/kg when administered perorally in rats; format: functional, Artery; settings: route oral; summary of the method: as §1
Rattus norvegicus [8] = assay: Maximum fall in systolic blood pressure at interval from 1 to 6 hours at a dose of 300 mg/kg when administered perorally in rats; format: functional, Artery; settings: route oral; summary of the method: as §1

| SMILES | Max fall in blood pressure (Rattus norvegicus [1]) | Max fall in blood pressure (Rattus norvegicus [4]) | Max fall in blood pressure (Rattus norvegicus [5]) | also measured |
| --- | --- | --- | --- | --- |
| CC1(C)Oc2ccc([N+](=O)[O-])cc2[C@@H](NCCCO)[C@@H]1O.Cl | 28 mmHg |  |  |  |
| Cc1ccc2c(c1)[C@@H](N1CCCC1)[C@H](O)C(C)(C)O2.Cl | 9 mmHg |  |  |  |
| CC1(C)Oc2ccc([N+](=O)[O-])cc2[C@@H](N2CCCCC2)[C@@H]1O.CS(=O)(=O)O |  | 105 mmHg |  | Max fall in blood pressure (Rattus norvegicus [2]): 73 mmHg; Max fall in blood pressure (Rattus norvegicus [3]): 28 mmHg |
| CC1(C)Oc2cc(C#N)ccc2[C@@H](N2CCCCC2)[C@@H]1O.Cl | 33 mmHg |  | 7 mmHg |  |
| CCN(CC)[C@@H]1c2cc([N+](=O)[O-])ccc2OC(C)(C)[C@H]1O.Cl | 54 mmHg |  | 34 mmHg |  |
| CC(=O)c1ccc2c(c1)[C@@H](N1CCCC1)[C@H](O)C(C)(C)O2.Cl | 78 mmHg | 53 mmHg | 66 mmHg | Max fall in blood pressure (Rattus norvegicus [2]): 39 mmHg |
| NNc1nncc2ccccc12 [HYDRALAZINE] |  | 113 mmHg |  | Inhibition (Rattus norvegicus [6]): 40%; Max fall in blood pressure (Rattus norvegicus [2]): 65 mmHg; Max fall in blood pressure (Rattus norvegicus [3]): 32 mmHg |
| CC1(C)Oc2c(C#N)cccc2[C@@H](N2CCCCC2)[C@@H]1O.Cl | 33 mmHg | 5 mmHg |  |  |
| CC1(C)Oc2cccc(C#N)c2[C@@H](N2CCCCC2)[C@@H]1O.Cl | 33 mmHg | 13 mmHg |  |  |
| CC1(C)Oc2c(ccc3ccccc23)[C@@H](N2CCCC2)[C@@H]1O | 4 mmHg |  |  |  |
| CC1(C)Oc2ccc([N+](=O)[O-])cc2[C@@H](NCCN2CCCC2)[C@@H]1O.Cl.Cl | 23 mmHg |  |  |  |
| COc1ccc2c(c1)[C@@H](N1CCCC1)[C@H](O)C(C)(C)O2.Cl | 17 mmHg |  | 29 mmHg |  |
| CC1(C)Oc2ccc([N+](=O)[O-])cc2[C@@H](N2CCOCC2)[C@@H]1O.Cl | 70 mmHg | 23 mmHg | 55 mmHg |  |
| CC(=O)Nc1ccc2c(c1)[C@@H](N1CCCCC1)[C@H](O)C(C)(C)O2.CS(=O)(=O)O | 14 mmHg | 6 mmHg |  |  |
| CC1CCN([C@@H]2c3cc([N+](=O)[O-])ccc3OC(C)(C)[C@H]2O)CC1.Cl |  | 28 mmHg |  |  |
| CN[C@@H]1c2cc([N+](=O)[O-])ccc2OC(C)(C)[C@H]1O.Cl | 43 mmHg |  | 21 mmHg |  |
| COC(=O)C1=C(C)NC(C)=C(C(=O)OC)C1c1ccccc1[N+](=O)[O-] [NIFEDIPINE] |  |  |  | Max fall in blood pressure (Rattus norvegicus [7]): 20 mmHg; Max fall in blood pressure (Rattus norvegicus [2]): 51 mmHg; Max fall in blood pressure (Rattus norvegicus [3]): 33 mmHg |
| CS(=O)(=O)O.Cc1c([N+](=O)[O-])ccc2c1OC(C)(C)[C@@H](O)[C@@H]2N1CCCCC1 | 39 mmHg |  |  |  |
| CC(C)(C)N[C@@H]1c2cc([N+](=O)[O-])ccc2OC(C)(C)[C@H]1O.CS(=O)(=O)O | 7 mmHg |  |  |  |
| Cc1ccc2c(c1)[C@@H](N1CCCCC1)[C@H](O)C(C)(C)O2.Cl | 43 mmHg | 34 mmHg | 44 mmHg |  |
| CC1(C)Oc2cc([N+](=O)[O-])ccc2[C@@H](N2CCCC2)[C@@H]1O.CS(=O)(=O)O |  | 99 mmHg |  | Max fall in blood pressure (Rattus norvegicus [2]): 90 mmHg; Max fall in blood pressure (Rattus norvegicus [3]): 44 mmHg |
| CC1(C)Oc2ccc([N+](=O)[O-])cc2[C@@H](N)[C@@H]1O.Cl | 45 mmHg |  | 23 mmHg |  |
| CC1(C)Oc2ccc(C(N)=O)cc2[C@@H](N2CCCC2)[C@@H]1O.CS(=O)(=O)O | 21 mmHg |  |  |  |
| CC1(C)Oc2ccc3ccccc3c2[C@@H](N2CCCCC2)[C@@H]1O.Cl | 4 mmHg |  |  |  |
| CC1(C)Oc2ccc([N+](=O)[O-])cc2[C@@H](N2CCCCCCC2)[C@@H]1O.Cl |  | 53 mmHg | 82 mmHg | Max fall in blood pressure (Rattus norvegicus [2]): 34 mmHg |

| SMILES | Max fall in blood pressure (Rattus norvegicus [1]) | Max fall in blood pressure (Rattus norvegicus [4]) | Max fall in blood pressure (Rattus norvegicus [5]) | also measured |
| --- | --- | --- | --- | --- |
| CC1(C)Oc2ccc(Cl)cc2[C@@H](N2CCCCC2)[C@@H]1O.Cl | 69 mmHg |  | 7 mmHg |  |
| CC1(C)Oc2ccccc2[C@@H](N2CCCC2)[C@@H]1O.Cl | 46 mmHg |  | 10 mmHg |  |
| CC1(C)Oc2ccc([N+](=O)[O-])cc2[C@@H](N2CCN(c3ccccc3)CC2)[C@@H]1O.Cl |  | 10 mmHg |  |  |
| CC1(C)Oc2ccc(C#N)cc2[C@@H](N2CCCC2)[C@@H]1O.Cl |  |  |  | Max fall in blood pressure (Rattus norvegicus [7]): 15 mmHg; Inhibition (Rattus norvegicus [6]): 32%; Max fall in blood pressure (Rattus norvegicus [2]): 117 mmHg; Max fall in blood pressure (Rattus norvegicus [3]): 43 mmHg |
| CC1(C)Oc2ccc([N+](=O)[O-])cc2[C@@H](N2CCCC2)[C@@H]1O.CS(=O)(=O)O |  | 98 mmHg |  | Max fall in blood pressure (Rattus norvegicus [2]): 79 mmHg; Max fall in blood pressure (Rattus norvegicus [3]): 52 mmHg |
| CC1(C)Oc2cc([N+](=O)[O-])ccc2[C@@H](N2CCCCC2)[C@@H]1O.Cl | 79 mmHg | 48 mmHg |  | Max fall in blood pressure (Rattus norvegicus [2]): 18 mmHg |
| CC1(C)Oc2ccc(N)cc2[C@@H](N2CCCC2)[C@@H]1O.Cl.Cl | 6 mmHg |  |  |  |
| CC1(C)Oc2ccc([N+](=O)[O-])cc2[C@@H](NC2CC2)[C@@H]1O.CS(=O)(=O)O | 95 mmHg | 31 mmHg |  |  |
| CC(=O)c1ccc2c(c1)[C@@H](N1CCCCC1)[C@H](O)C(C)(C)O2.Cl | 127 mmHg | 51 mmHg | 65 mmHg | Max fall in blood pressure (Rattus norvegicus [2]): 12 mmHg |
| CC1(C)Oc2ccc(F)cc2[C@@H](N2CCCCC2)[C@@H]1O.Cl | 26 mmHg | 16 mmHg |  |  |
| COC(=O)c1ccc2c(c1)[C@@H](N1CCCC1)[C@H](O)C(C)(C)O2.CS(=O)(=O)O |  | 58 mmHg | 65 mmHg | Max fall in blood pressure (Rattus norvegicus [2]): 14 mmHg |
| C/C(=N\O)c1ccc2c(c1)[C@@H](N1CCCCC1)[C@H](O)C(C)(C)O2.CS(=O)(=O)O | 74 mmHg | 17 mmHg | 80 mmHg |  |
| CC1(C)Oc2ccc([N+](=O)[O-])cc2[C@@H](N2CCCCCC2)[C@@H]1O.Cl | 96 mmHg | 17 mmHg |  |  |
| CC(O)c1ccc2c(c1)[C@@H](N1CCCCC1)[C@H](O)C(C)(C)O2.Cl (stereo not given in full) |  | 20 mmHg | 115 mmHg |  |
| CC1(C)Oc2ccc([N+](=O)[O-])cc2[C@@H](N2C3CCCC2CCC3)[C@@H]1O.CS(=O)(=O)O |  | 20 mmHg |  |  |
| CC1(C)Oc2ccc(C(N)=O)cc2[C@@H](N2CCCCC2)[C@@H]1O.CS(=O)(=O)O | 30 mmHg | 9 mmHg |  |  |
| CC1(C)Oc2ccc(C(=O)O)cc2[C@@H](N2CCCC2)[C@@H]1O |  | 2 mmHg |  |  |
| CN(C)[C@@H]1c2cc([N+](=O)[O-])ccc2OC(C)(C)[C@H]1O.Cl | 29 mmHg |  |  |  |
| CC1CCC(C)N1[C@@H]1c2cc([N+](=O)[O-])ccc2OC(C)(C)[C@H]1O.Cl (stereo not given in full) |  |  | 26 mmHg |  |
| CC1(C)Oc2ccc([N+](=O)[O-])cc2[C@@H](NCC2CC2)[C@@H]1O.Cl | 13 mmHg |  |  |  |
| CC1(C)Oc2ccc([N+](=O)[O-])cc2[C@@H](NCCO)[C@@H]1O.Cl | 27 mmHg |  |  |  |
| CC1(C)Oc2ccc(C#N)cc2[C@@H](N2CCCCC2)[C@@H]1O.Cl |  | 107 mmHg |  | Max fall in blood pressure (Rattus norvegicus [7]): 29 mmHg; Max fall in blood pressure (Rattus norvegicus [2]): 88 mmHg; Max fall in blood pressure (Rattus norvegicus [3]): 35 mmHg |
| CC1(C)Oc2cccc([N+](=O)[O-])c2[C@@H](N2CCCCC2)[C@@H]1O.Cl | 12 mmHg |  |  |  |
| CC(C)N[C@@H]1c2cc([N+](=O)[O-])ccc2OC(C)(C)[C@H]1O.Cl | 36 mmHg |  |  | Max fall in blood pressure (Rattus norvegicus [8]): 69 mmHg |

Reference: ChEMBL document CHEMBL1122483, “Synthesis and antihypertensive activity of substituted trans-4-amino-3,4-dihydro-2,2-dimethyl-2H-1-benzopyran-3-ols” (1983)
